# Assay results as given in paper PMC8504818 (Clinical and Translational Science, 2021).
# Entries after “also recorded” stand apart in the source; their conditions may differ. Read-outs that look alike come from different tables or passages of the source. Marks after values point to notes of the source that are not given here.
# Key:
# HIV‐1 = conditions: cited from earlier work
# SIV [1] = conditions: weekly oral islatravir; cited from earlier work
# Study 1 [2] = type: in vivo, human
# Procedure, shortened: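 Fasted single oral-suspension doses, with 30 mg also given after a high-fat breakfast (55.6 g fat, 55 g carbohydrate, 31.1 g protein), 6 active and 2 placebo per panel. Plasma was sampled predose to ~96 h and analysed by protein precipitation and reversed-phase LC-MS/MS (LLOQ 1.00 ng/ml; range 1.00–1000.00 ng/ml). Log-transformed values went into a mixed model (treatment fixed, subject random), giving a fed/fasted geometric mean ratio with 90% CI.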
# [3] = cited from earlier work
# Study 2 = type: in vivo, human; conditions: for Accumulation ratio: week 3 / week 1, plasma islatravir AUC0–168 h / Accumulation ratio: week 3 / week 1, plasma islatravir Cmax: LS mean difference (90% CI); for AUC(0-t): Plasma islatravir AUC0–168 h; for AUC(0-t) / Cmax: LS mean (95% CI); for Cmax: Plasma islatravir Cmax
# Procedure, shortened: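 Capsules of 10, 30 or 100 mg were given once weekly for 3 weeks, fasted (6 active, 2 placebo per panel). Plasma was sampled predose to ~168 h after dosing and measured by reversed-phase LC-MS/MS after protein precipitation (LLOQ 1.00 ng/ml). […] Week 3/week 1 ratios are back-transformed with 90% CI.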
# [4] = Study 2 safety and tolerability; type: in vivo, human
# Procedure, shortened: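 Double-blind, randomized, serial-panel multiple-dose design: 3 panels of 8 (6 active, 2 placebo) took capsules once weekly for 3 weeks, at least 10 days between panels. Assessments were vital signs, 12-lead ECGs, and hematology and blood chemistry at prespecified times. Adverse events were monitored from consent through 21 days after the last dose. Placebo data were pooled. Participants were adults 18–60 y, BMI ≤32 kg/m2, without HIV.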
# Study 1 [5] = type: in vivo, human; remark: listed apart in the source
# Procedure, shortened: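 Double-blind, randomized, alternating-panel single-dose design: 3 panels of 8 (6 active, 2 placebo) received an oral suspension or the vehicle as placebo. Assessments were vital signs, 12-lead ECGs, and hematology and blood chemistry at prespecified times. Adverse events were recorded from consent through 21 days after treatment ended. Placebo recipients were pooled. Participants were adults 18–60 y, BMI ≤32 kg/m2, men or women of nonchildbearing potential.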
# SIV [6] = conditions: once‐weekly oral islatravir; cited from earlier work
# [7] = type: in vivo, human; conditions: for Tmax: human, PBMCs, oral
# Procedure, shortened: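 Healthy adults took weekly oral capsules (10, 30, 100 mg) for 3 weeks. PBMCs were collected up to ~336 h after the last dose and triphosphate was quantified by ion-exchange LC-MS/MS (LLOQ 0.50 ng/ml). Tmax is observed. […] LS means are given with 95% CI.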
# Study 1 [8] = type: in vivo, human; conditions: for Intracellular islatravir‐TP AUC0–168 h / Intracellular islatravir‐TP AUC0–∞ / Intracellular islatravir‐TP C168 h / Intracellular islatravir‐TP Cmax: PBMC, LS geometric mean (95% CI)
# Procedure, shortened: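 PBMCs from healthy adults were collected up to ~336 h after single oral doses, fasted or after a high-fat meal (30 mg). Cells were lysed in methanol-containing solvent, protein-precipitated, and triphosphate was measured by ion-exchange LC-MS/MS (LLOQ 0.50 ng/ml; range 0.50–200.00 ng/ml). Concentrations were carryover-corrected when predose exceeded 5% of Cmax. Results are LS geometric means (95% CI) from a log-scale mixed model; fed/fasted ratios have 90% CI.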
# [9] = human, plasma, oral, 100 mg, Study 2, 100 mg once weekly, Week 1
# [10] = human, plasma, oral, 100 mg, Study 2, 100 mg once weekly, Week 3
# [11] = up to 100 mg once weekly for 3 weeks
# [12] = Study 2, 10 mg once weekly, Week 1, LS mean (95% CI)
# [13] = Study 2, 10 mg once weekly, Week 3, LS mean (95% CI)
# [14] = Study 2, 30 mg once weekly, Week 1, LS mean (95% CI)
# [15] = Study 2, 30 mg once weekly, Week 3, LS mean (95% CI)
# [16] = Study 2, 100 mg once weekly, Week 1, LS mean (95% CI)
# [17] = Study 2, 100 mg once weekly, Week 3, LS mean (95% CI)
smiles,measurement,setting,value
"C#C[C@]1(CO)O[C@@H](n2cnc3c(N)nc(F)nc32)C[C@@H]1O [islatravir, 4'‐Ethynyl‐2‐fluoro‐2'‐deoxyadenosine]",tolerability,HIV‐1; phase 1b single dose,generally well‐tolerated
same,suppression of HIV‐1 RNA,"HIV‐1; single oral doses as low as 0.5 mg, day 7",greater than 1.0 log
same,protection from infection,SIV [1],protected
same,decrease in plasma islatravir Cmax with a high‐fat meal,Study 1 [2]; 30 mg fed vs fasted,49%
same,increase in plasma islatravir AUC0–∞ with a high‐fat meal,Study 1 [2]; 30 mg fed vs fasted,10%
same,food effect on pharmacokinetics,Study 1 [2]; 30 mg with a high‐fat meal,no meaningful food effect
same,Tmax,"Study 1 [2]; human, plasma, po, median time to maximum plasma concentration (Tmax), fasted state, single oral doses",0.5 h
same,time of peak plasma concentrations postdose,"[3]; rhesus macaque, enteral administration",~ 90 min
same,"Accumulation ratio: week 3 / week 1, plasma islatravir AUC0–168 h","Study 2; Study 2, 10 mg once weekly","1.22 (1.08, 1.36) h*μmol/L"
same,"Accumulation ratio: week 3 / week 1, plasma islatravir Cmax","Study 2; Study 2, 10 mg once weekly","1.25 (0.82, 1.92) nmol/L"
same,"Accumulation ratio: week 3 / week 1, plasma islatravir AUC0–168 h","Study 2; Study 2, 30 mg once weekly","1.22 (1.09, 1.37) h*μmol/L"
same,"Accumulation ratio: week 3 / week 1, plasma islatravir Cmax","Study 2; Study 2, 30 mg once weekly","0.99 (0.64, 1.51) nmol/L"
same,"Accumulation ratio: week 3 / week 1, plasma islatravir AUC0–168 h","Study 2; Study 2, 100 mg once weekly","1.25 (1.11, 1.40) h*μmol/L"
same,"Accumulation ratio: week 3 / week 1, plasma islatravir Cmax","Study 2; Study 2, 100 mg once weekly","1.26 (0.82, 1.93) nmol/L"
same,accumulation of islatravir in plasma,"Study 2; Study 2, once‐weekly dosing for 3 weeks",little to no accumulation; also recorded: minimal accumulation
same,concentration at 48 h,"Study 2; human, plasma, oral, 10 mg",< 1 ng/mL
same,concentration at 96 h,"Study 2; human, plasma, oral, 10 mg",< 1 ng/mL
same,half-life,"Study 2; human, plasma, oral, 10 mg",16.5 h
same,half-life,"Study 2; human, plasma, oral, 30 mg",74.2 h
same,half-life,"Study 2; human, plasma, oral, 100 mg",87.1 h
same,AUC(0-t),Study 2; [9],9.62 µM·h
same,AUC(0-t),Study 2; [10],12 µM·h
same,Cmax,Study 2; [9],1470 nM
same,Cmax,Study 2; [10],1850 nM
same,"changes in clinical laboratory values, vital signs, or ECG safety parameter values",[4],No clinically meaningful relationships
same,intensity of adverse events,[4],mild to moderate
same,total nonserious adverse events,[4],12
same,serious adverse events,[4]; [11],no serious adverse events
same,tolerability,[4]; [11],generally well‐tolerated
same,adverse events considered related to islatravir,Study 1 [5],none
same,"changes in clinical laboratory values, vital signs, or ECG safety parameter values",Study 1 [5],No clinically meaningful relationships
same,intensity of adverse events,Study 1 [5],mild to moderate
same,total nonserious adverse events,Study 1 [5],30
same,serious adverse events,Study 1 [5]; single doses up to 400 mg,no serious adverse events
same,tolerability,Study 1 [5]; single oral doses up to 400 mg,generally well‐tolerated
same,duration of declines in SIV RNA,SIV [6],at least 7 days
"C#C[C@]1(COP(=O)(O)OP(=O)(O)OP(=O)(O)O)O[C@@H](n2cnc3c(N)nc(F)nc32)C[C@@H]1O [islatravir‐TP, 4'‐Ethynyl‐2‐fluoro‐2'‐deoxyadenosine triphosphate]",Islatravir‐TP AUC0–168 h,[7]; [12],"341 (256, 454) h*pmol/10^6 cells"
same,Islatravir‐TP Cmax,[7]; [12],"3.79 (2.68, 5.34) pmol/10^6 cells"
same,Islatravir‐TP AUC0–168 h,[7]; [13],"476 (357, 634) h*pmol/10^6 cells"
same,Islatravir‐TP Cmax,[7]; [13],"6.38 (4.52, 9.00) pmol/10^6 cells"
same,Islatravir‐TP AUC0–168 h,[7]; [14],"1160 (872, 1550) h*pmol/10^6 cells"
same,Islatravir‐TP Cmax,[7]; [14],"13.2 (9.34, 18.6) pmol/10^6 cells"
same,Islatravir‐TP AUC0–168 h,[7]; [15],"1570 (1180, 2100) h*pmol/10^6 cells"
same,Islatravir‐TP Cmax,[7]; [15],"19.6 (13.9, 27.7) pmol/10^6 cells"
same,Islatravir‐TP AUC0–168 h,[7]; [16],"3150 (2370, 4200) h*pmol/10^6 cells"
same,Islatravir‐TP C168,[7]; [16],"13.5 (10.4, 17.6) pmol/10^6 cells"
same,Islatravir‐TP Cmax,[7]; [16],"31.3 (22.2, 44.2) pmol/10^6 cells"
same,Islatravir‐TP AUC0–168 h,[7]; [17],"4740 (3560, 6320) h*pmol/10^6 cells"
same,Islatravir‐TP Cmax,[7]; [17],"46.7 (33.1, 65.9) pmol/10^6 cells"
same,islatravir‐TP C168 h versus pharmacokinetic target,"[7]; Study 2, after the first weekly dose at all dose levels, posterior probability calculation",> 0.53 pmol/10^6 cells
same,accumulation of intracellular islatravir‐TP,"[7]; Study 2, multiple weekly doses of 30 and 100 mg",modest degree of accumulation
same,accumulation of intracellular islatravir‐TP,"[7]; Study 2, multiple weekly doses of 30 and 100 mg, listed as islatravir‐triphosphate",modest degree
same,accumulation of intracellular islatravir‐TP,"[7]; Study 2, weekly administration",~1.5 fold
same,Tmax,[7]; 10 mg,48 h
same,Tmax,[7]; 30 mg,9 h
same,Tmax,[7]; 100 mg,18 h
same,"effect of food on islatravir‐TP AUC, Cmax, and C168",Study 1 [8]; 30 mg with a high‐fat meal,largely unchanged; also recorded: did not affect
same,posterior probability that the true mean intracellular islatravir‐TP C168 h is greater than 0.53 pmol/10^6 cells,Study 1 [8]; doses of 15 mg and above,greater than 99%
same,Intracellular islatravir‐TP AUC0–168 h,Study 1 [8]; single oral 5 mg fasted,91.6 (73.5–114) h*pmol/10^6cells
same,Intracellular islatravir‐TP AUC0–∞,Study 1 [8]; single oral 5 mg fasted,162 (120–217) h*pmol/10^6cells
same,Intracellular islatravir‐TP C168 h,Study 1 [8]; single oral 5 mg fasted,0.29 (0.19–0.45) pmol/10^6 cells
same,Intracellular islatravir‐TP Cmax,Study 1 [8]; single oral 5 mg fasted,1.06 (0.83–1.37) pmol/10^6cells
same,Intracellular islatravir‐TP AUC0–168 h,Study 1 [8]; single oral 15 mg fasted,341 (274–425) h*pmol/10^6cells
same,Intracellular islatravir‐TP AUC0–∞,Study 1 [8]; single oral 15 mg fasted,670 (499–900) h*pmol/10^6cells
same,Intracellular islatravir‐TP C168 h,Study 1 [8]; single oral 15 mg fasted,1.24 (0.80–1.92) pmol/10^6 cells
same,Intracellular islatravir‐TP Cmax,Study 1 [8]; single oral 15 mg fasted,3.65 (2.85–4.69) pmol/10^6cells
same,Intracellular islatravir‐TP AUC0–168 h,Study 1 [8]; single oral 30 mg fasted,871 (700–1080) h*pmol/10^6cells
same,Intracellular islatravir‐TP AUC0–∞,Study 1 [8]; single oral 30 mg fasted,1420 (1060–1900) h*pmol/10^6cells
same,Intracellular islatravir‐TP C168 h,Study 1 [8]; single oral 30 mg fasted,2.76 (1.78–4.29) pmol/10^6 cells
same,Intracellular islatravir‐TP Cmax,Study 1 [8]; single oral 30 mg fasted,8.21 (6.39–10.50) pmol/10^6cells
same,Intracellular islatravir‐TP Cmax,Study 1 [8]; single oral 30 mg fed,7.85 (6.11–10.1) pmol/10^6cells
same,Intracellular islatravir‐TP AUC0–∞,"Study 1 [8]; single oral 30 mg fed, N = 4",1370 (975–1920) ^g h*pmol/10^6cells
same,Intracellular islatravir‐TP AUC0–168 h,"Study 1 [8]; single oral 30 mg fed, N = 5",660 (520–838) ^f h*pmol/10^6cells
same,Intracellular islatravir‐TP C168 h,"Study 1 [8]; single oral 30 mg fed, N = 5",2.71 (1.67–4.40) ^f pmol/10^6 cells
same,Intracellular islatravir‐TP AUC0–168 h,Study 1 [8]; single oral 100 mg fasted,1260 (1010–1560) h*pmol/10^6cells
same,Intracellular islatravir‐TP AUC0–∞,Study 1 [8]; single oral 100 mg fasted,2480 (1850–3330) h*pmol/10^6cells
same,Intracellular islatravir‐TP C168 h,Study 1 [8]; single oral 100 mg fasted,4.79 (3.09–7.43) pmol/10^6 cells
same,Intracellular islatravir‐TP Cmax,Study 1 [8]; single oral 100 mg fasted,13.8 (10.7–17.7) pmol/10^6cells
same,Intracellular islatravir‐TP AUC0–168 h,Study 1 [8]; single oral 200 mg fasted,3100 (2490–3860) h*pmol/10^6cells
same,Intracellular islatravir‐TP AUC0–∞,Study 1 [8]; single oral 200 mg fasted,5180 (3850–6960) h*pmol/10^6cells
same,Intracellular islatravir‐TP C168 h,Study 1 [8]; single oral 200 mg fasted,7.73 (4.98–12.0) pmol/10^6 cells
same,Intracellular islatravir‐TP Cmax,Study 1 [8]; single oral 200 mg fasted,38.4 (29.9–49.3) pmol/10^6cells
same,Intracellular islatravir‐TP AUC0–168 h,Study 1 [8]; single oral 400 mg fasted,5300 (4260–6580) h*pmol/10^6cells
same,Intracellular islatravir‐TP AUC0–∞,Study 1 [8]; single oral 400 mg fasted,9320 (6950–12500) h*pmol/10^6cells
same,Intracellular islatravir‐TP C168 h,Study 1 [8]; single oral 400 mg fasted,18.3 (11.8–28.4) pmol/10^6 cells
same,Intracellular islatravir‐TP Cmax,Study 1 [8]; single oral 400 mg fasted,63.6 (49.6–81.6) pmol/10^6cells
same,intracellular persistence of islatravir‐TP,[3]; preclinically,> 72 h
